What was measured:
[1] = target: T1, Adrenergic receptor alpha-2 (Homo sapiens, UniProt P08913+P18825+P18089); experiment: Displacement of [3H]-RX-821002 from human alpha-2 adrenergic receptor in brain prefrontal cortex membrane by liquid scintillation spectrometry; type: cell membranes
T1 sequence (P08913 whole entry): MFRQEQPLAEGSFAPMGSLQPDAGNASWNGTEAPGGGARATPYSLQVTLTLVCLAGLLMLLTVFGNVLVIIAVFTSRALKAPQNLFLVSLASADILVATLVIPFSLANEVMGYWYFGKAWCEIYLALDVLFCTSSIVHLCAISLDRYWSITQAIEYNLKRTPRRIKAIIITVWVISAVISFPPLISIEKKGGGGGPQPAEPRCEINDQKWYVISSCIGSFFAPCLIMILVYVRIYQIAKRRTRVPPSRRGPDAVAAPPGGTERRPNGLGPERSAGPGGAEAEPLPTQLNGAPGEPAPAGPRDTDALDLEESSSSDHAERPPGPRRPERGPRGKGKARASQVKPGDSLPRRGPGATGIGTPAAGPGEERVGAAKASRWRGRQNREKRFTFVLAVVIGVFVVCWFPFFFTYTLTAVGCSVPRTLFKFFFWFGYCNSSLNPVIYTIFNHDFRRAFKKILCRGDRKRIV
T1 sequence (P18825 whole entry): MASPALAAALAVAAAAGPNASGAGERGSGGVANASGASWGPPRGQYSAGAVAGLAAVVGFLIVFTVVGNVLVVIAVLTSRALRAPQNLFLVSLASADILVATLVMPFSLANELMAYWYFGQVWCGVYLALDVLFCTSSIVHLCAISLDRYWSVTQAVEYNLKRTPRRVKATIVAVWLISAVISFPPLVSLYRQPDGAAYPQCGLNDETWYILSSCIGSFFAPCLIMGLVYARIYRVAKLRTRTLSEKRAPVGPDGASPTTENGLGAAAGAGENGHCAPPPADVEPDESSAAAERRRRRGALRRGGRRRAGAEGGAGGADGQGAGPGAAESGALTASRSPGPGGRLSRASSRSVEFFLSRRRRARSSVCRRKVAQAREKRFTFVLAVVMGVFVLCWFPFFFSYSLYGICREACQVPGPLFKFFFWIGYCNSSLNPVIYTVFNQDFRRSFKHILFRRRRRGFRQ
T1 sequence (P18089 whole entry): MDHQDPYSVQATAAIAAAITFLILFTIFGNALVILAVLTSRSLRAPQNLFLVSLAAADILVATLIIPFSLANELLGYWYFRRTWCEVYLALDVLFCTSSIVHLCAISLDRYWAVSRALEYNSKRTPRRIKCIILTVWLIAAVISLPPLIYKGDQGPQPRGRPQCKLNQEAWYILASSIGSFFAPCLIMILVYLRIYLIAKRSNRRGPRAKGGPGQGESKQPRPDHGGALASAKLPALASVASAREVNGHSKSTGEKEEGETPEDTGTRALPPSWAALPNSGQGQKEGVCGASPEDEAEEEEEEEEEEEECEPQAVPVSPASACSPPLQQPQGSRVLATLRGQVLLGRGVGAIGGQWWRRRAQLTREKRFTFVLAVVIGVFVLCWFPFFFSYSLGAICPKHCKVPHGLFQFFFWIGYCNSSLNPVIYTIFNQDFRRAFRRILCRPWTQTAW
Method in brief: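 Human prefrontal cortex brain membranes incubated with [3H]RX821002 (2 nM) in 50 mM Tris-HCl, pH 7.5, for 30 min at 25 °C, with competitor at 10 concentrations (10⁻¹²–10⁻³ M). Bound and free ligand separated by rapid vacuum filtration through GF/C filters, then scintillation counting. Adrenaline (10⁻⁵ M) defined nonspecific binding. Ki from one-site nonlinear regression, expressed as pKi.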

[2] = target: T1, Adrenergic receptor alpha-2; experiment: Antagonist activity at human alpha-2 adrenergic receptor in brain prefrontal cortex membrane assessed as inhibition of UK14304-induced [35S]-GTPgammaS binding by liquid scintillation spectrometry; type: functional, cell membranes
Method in brief: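 Human prefrontal cortex membranes (40 μg protein) incubated 120 min at 30 °C with shaking in 50 mM Tris-HCl pH 7.4 with 1 mM EGTA, 3 mM MgCl2, 100 mM NaCl, GDP and 0.5 nM [35S]GTPγS. Compounds at 10 concentrations (10⁻¹²–10⁻³ M) were tested against agonist UK14304. Filtration through GF/C filters, then scintillation counting. Nonspecific binding defined with 10 μM unlabeled GTPγS; nonlinear curve analysis.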

[3] = test system: Rattus norvegicus; experiment: Induction of noradrenaline release from Sprague-Dawley rat in prefrontal cortex at 10 mg/kg, ip […] by microdialysis; type: functional; conditions: route intraperitoneal
[4] = test system: Rattus norvegicus; experiment: Induction of noradrenaline release from Sprague-Dawley rat in prefrontal cortex at 1 to 100 uM local administration measured for every 70 mins by microdialysis; type: functional
Method in brief: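 Male Sprague-Dawley rats (250–300 g), probe placed in PFC under 1.5% isoflurane; tested 18–24 h later. Probe perfused with aCSF (pH 7.4) at 1 μL/min. Compounds dissolved in aCSF were given by reverse dialysis at 1, 10, then 100 μM, each for 70 min. Dialysates collected every 35 min; NA measured by HPLC with amperometric detection. Values are % of mean basal (first 3–4 samples); three animals/group.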

Row | SMILES | pKi [1] | further results
1 | CCNc1ccc(NC(=N)N)nc1.Cl | 4.12 | 
2 | Cc1ccc(NC(=N)NCCO)nc1.Cl | 5.21 | 
3 | CCNc1ccc(NC(=N)N)cn1.Cl | 6.35 | 
4 | Cc1ccc(NC(=N)N)cn1.Cl | 4.97 | 
5 | CCCNC1=NCc2ccccc2N1.Cl | 4.33 | 
6 | Cl.Clc1ccc(NC2=NCCN2)nc1 | 6.25 | 
7 | CCCNC(=N)Nc1ccc(Cl)cn1.Cl | 5.71 | 
8 | Cl.c1cc2c(nc1NC1=NCCN1)CCCC2 | 6.27 | EC50 [2]: 3.57 µM
9 | CCCNC(=N)Nc1ccc(C)cn1.Cl | 6.74 | 
10 | Cc1ccc(NC(=N)NCc2ccco2)nc1.Cl | 6.28 | 
11 | Cc1ccc(NC(=N)N)nc1.Cl | 6.03 | 
12 | Cl.OCCNC1=NCc2cccnc2N1 | 4.49 | 
13 | Cl.N=C(N)Nc1ccccn1 | 6.19 | 
14 | Cl.N=C(Nc1ccccc1)Nc1ccc2c(n1)CCCC2 | 6.75 | 
15 | Cl.c1ccc(NC2=NCc3ccccc3N2)cc1 | 4.4 | 
16 | Cc1ccc(NC2=NCCN2)nc1.Cl | 6.41 | 
17 | Cl.N=C(N)Nc1ccc2c(n1)CCCC2 | 6.78 | EC50 [2]: 2.71 µM
18 | Cl.N=C(NCCO)Nc1ccc2c(n1)CCCC2 | 5.83 | 
19 | Cl.c1ccc(NC2=NCCN2)nc1 | 6.44 | 
20 | Cl.OCCNC1=NCc2ccccc2N1 | 6.26 | EC50 [2]: 60.34 µM

Row | SMILES | pKi [1] | further results
21 | Cc1ccc(NC(=N)Nc2ccccc2)nc1.Cl | 6.02 | 
22 | Cl.c1cnc2c(c1)CN=C(NCc1ccc3c(c1)OCO3)N2 | 5.3 | 
23 | CCNc1ccc(NC2=NCCN2)nc1.Cl | 5.65 | 
24 | Cl.N=C(NCCO)Nc1ccccn1 | 5.38 | 
25 | Cl.N=C(N)Nc1ccc(N)cn1 | 5 | 
26 | Cl.N=C(NCc1ccco1)Nc1ccccn1 | 6.32 | 
27 | Cl.c1coc(CNC2=NCc3cccnc3N2)c1 | 4.5 | 
28 | CCNc1ccc(NC2=NCCN2)cn1.Cl | 7.13 | Activity [3]: 186%; EC50 [2]: 6.71 µM; Emax [4]: 429%
29 | Cl.N=C(N)Nc1ccc(Br)cn1 | 5.62 | 
30 | Cl.c1coc(CNC2=NCc3ccccc3N2)c1 | 5.35 | 
31 | Cl.N=C(N)Nc1ccc([N+](=O)[O-])cn1 | 5 | 
32 | Cl.N=C(N)Nc1cccnc1 | 3.79 | 
33 | Cl.N=C(N)Nc1ccc(Cl)cn1 | 5.7 | 
34 | Cl.N=C(NCc1ccco1)Nc1ccc2c(n1)CCCC2 | 6.67 | EC50 [2]: 37.01 µM
35 | Cl.c1cncc(NC2=NCCN2)c1 | 5.28 | 
36 | Cl.c1nc2c(cc1NC1=NCCN1)CCCC2 | 7.02 | Activity [3]: 138%; EC50 [2]: 4.23 µM; Emax [4]: 148%
37 | Cl.N=C(N)Nc1cnc2c(c1)CCCC2 | 5.57 | 
38 | Cl.N=C(Nc1ccccc1)Nc1ccccn1 | 6.21 | 
39 | Cl.N=C(N)Nc1ccc(Cl)nc1 | 5.18 | 

From ChEMBL document CHEMBL3407390, “α2-adrenoceptor antagonists: synthesis, pharmacological evaluation, and molecular modeling investigation of pyridinoguanidine, pyridino-2-aminoimidazoline and their derivatives” (J Med Chem, 2015)
